# Test results reported in ChEMBL document CHEMBL1131137, “New platelet fibrinogen receptor glycoprotein IIb-IIIa antagonists: orally active series of N-alkylated amidines with a 6,6-bicyclic template” (J Med Chem, 1998).
# Key:
# [1] = Solubility in saline.; type: physicochemical; conditions: read-out: S
# Outline: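 Solubility in saline determined by UV spectrophotometry.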
# [2] = Concentration in plasma 1 hr after oral administration; type: ADME, cell-free; conditions: read-out: Plasma level
# Outline: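 Male guinea pigs starved overnight, given prodrug orally at 37 μmol/kg in saline with 0.5% Tween 80. PPP taken 1 h post-dose under pentobarbital. Bioassay: treated PPP diluted with donor PPP, mixed with donor PRP, and aggregation to 5 μM ADP read against a standard curve of PPP spiked with the active acid.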
# Cavia porcellus [3] = experiment: Inhibition of ex vivo platelet aggregation induced by 5 uM Adenosine diphosphate (ADP) 1 hour after oral administration.; type: functional
# Outline: (§1)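 Fasted male guinea pigs dosed orally at 37 μmol/kg in saline with 0.5% Tween 80, then anesthetized with pentobarbital at 1 h and bled. PRP adjusted to 3.0 × 10⁸/mL, preincubated 2 min, and aggregated with ADP (final 5 μM). Inhibition relative to three vehicle-treated controls per experiment; mean of three animals.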
# Cavia porcellus [4] = species on record: Cavia porcellus; experiment: In vitro inhibition of guinea pig Platelet-rich plasma (PRP) aggregation induced by 5 uM ADP; type: functional
# [5] = biological target: Integrin alpha-IIb/beta-3 (Homo sapiens, UniProt P05106+P08514); experiment: Inhibition of Fibrinogen binding to Immobilized Human Fibrinogen Receptor.; type: protein-complex assay
# Chain of Integrin alpha-IIb/beta-3 (P05106 27-788 limits assumed): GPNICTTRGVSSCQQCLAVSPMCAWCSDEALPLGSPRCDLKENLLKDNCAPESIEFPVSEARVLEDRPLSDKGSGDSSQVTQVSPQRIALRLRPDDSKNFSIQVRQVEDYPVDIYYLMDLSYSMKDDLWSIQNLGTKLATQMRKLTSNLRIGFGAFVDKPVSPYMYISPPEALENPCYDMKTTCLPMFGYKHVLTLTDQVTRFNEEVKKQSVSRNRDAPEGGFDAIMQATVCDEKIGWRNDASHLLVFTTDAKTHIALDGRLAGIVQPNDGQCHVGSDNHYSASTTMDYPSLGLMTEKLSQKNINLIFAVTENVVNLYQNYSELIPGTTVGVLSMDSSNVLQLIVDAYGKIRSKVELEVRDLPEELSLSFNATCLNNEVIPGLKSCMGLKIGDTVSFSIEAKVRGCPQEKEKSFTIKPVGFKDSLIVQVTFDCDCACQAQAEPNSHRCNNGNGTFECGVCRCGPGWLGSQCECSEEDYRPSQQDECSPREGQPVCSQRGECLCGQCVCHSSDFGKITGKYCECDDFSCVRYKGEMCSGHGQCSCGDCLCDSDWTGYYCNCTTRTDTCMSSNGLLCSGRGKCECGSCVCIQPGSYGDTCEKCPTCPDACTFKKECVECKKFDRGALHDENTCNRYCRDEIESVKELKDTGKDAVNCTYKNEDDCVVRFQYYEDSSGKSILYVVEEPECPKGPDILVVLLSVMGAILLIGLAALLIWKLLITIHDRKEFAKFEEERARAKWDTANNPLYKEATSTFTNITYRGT
# Chain of Integrin alpha-IIb/beta-3 (P08514 32-887 limits assumed): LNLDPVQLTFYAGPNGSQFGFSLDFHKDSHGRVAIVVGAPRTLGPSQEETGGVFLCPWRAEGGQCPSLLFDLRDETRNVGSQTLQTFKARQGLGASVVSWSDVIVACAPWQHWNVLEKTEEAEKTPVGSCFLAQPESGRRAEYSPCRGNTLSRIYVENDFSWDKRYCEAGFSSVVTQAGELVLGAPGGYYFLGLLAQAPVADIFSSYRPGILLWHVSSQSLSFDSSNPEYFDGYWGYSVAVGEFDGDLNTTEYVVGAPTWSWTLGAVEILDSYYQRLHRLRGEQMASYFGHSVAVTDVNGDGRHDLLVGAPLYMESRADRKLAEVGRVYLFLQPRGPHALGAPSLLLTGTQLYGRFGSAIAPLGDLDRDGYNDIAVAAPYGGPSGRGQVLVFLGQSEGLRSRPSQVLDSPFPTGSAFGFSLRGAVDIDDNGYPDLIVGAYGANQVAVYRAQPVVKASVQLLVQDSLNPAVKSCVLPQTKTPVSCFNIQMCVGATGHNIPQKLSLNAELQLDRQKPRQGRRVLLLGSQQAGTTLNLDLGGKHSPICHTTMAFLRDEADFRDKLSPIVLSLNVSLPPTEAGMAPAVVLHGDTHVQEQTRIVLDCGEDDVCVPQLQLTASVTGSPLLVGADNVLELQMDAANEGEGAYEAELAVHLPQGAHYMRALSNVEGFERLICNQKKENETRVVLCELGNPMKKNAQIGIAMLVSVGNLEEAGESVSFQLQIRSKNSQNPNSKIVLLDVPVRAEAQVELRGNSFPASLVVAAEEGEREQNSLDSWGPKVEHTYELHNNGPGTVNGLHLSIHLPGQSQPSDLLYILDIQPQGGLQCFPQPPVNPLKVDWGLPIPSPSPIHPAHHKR
# Chain of Integrin alpha-IIb/beta-3 (P08514 891-1039 limits assumed): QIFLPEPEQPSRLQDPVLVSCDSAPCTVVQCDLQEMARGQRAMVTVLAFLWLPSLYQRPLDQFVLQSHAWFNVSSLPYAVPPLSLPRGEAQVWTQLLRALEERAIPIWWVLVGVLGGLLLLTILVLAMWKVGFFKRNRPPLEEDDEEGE
# Outline: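 Human platelet GPIIb-IIIa purified (ConA-, heparin-Sepharose, Sephacryl S-300) and coated at 1.5 μg/mL in TBS with 0.0005% Triton, 24 h at 4 °C, then blocked with 3.5% BSA. Compound plus biotinylated fibrinogen (2 μg/mL before 1:1 mixing) incubated 24 h at room temperature. Detection by peroxidase-streptavidin and o-phenylenediamine, A490.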
# Homo sapiens = species on record: Homo sapiens; experiment: In vitro inhibition of human Platelet-rich plasma (PRP) aggregation induced by 5 uM ADP; type: functional
# Outline: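 PRP prepared by 120g 15-min spin of citrated venous blood (3.8% citrate, 1:9) from anesthetized male guinea pigs or male human volunteers, adjusted to 2.5–3.0 × 10⁸ platelets/mL with PPP. PRP warmed 2 min at 37 °C, compound or vehicle added, then 2 min later ADP (final 5 μM). Maximum aggregation compared with control; IC50 estimated.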
# Cavia porcellus [6] = experiment: Inhibition of ex vivo platelet aggregation induced by 5 uM Adenosine diphosphate (ADP) 1 hour after oral administration at the dose of 37umol/kg; type: functional; outline: as §1
Compound,IC50 (Cavia porcellus [4]),IC50 [5],IC50 (Homo sapiens),other results
C#CCNC(=N)c1ccc(C(=O)Nc2ccc3c(c2)CC(CC(=O)OCC)CO3)cc1 (stereo not drawn),,,,solubility [1]: 106000 µg/mL; concentration at 1 h [2]: 3800 nM; Inhibition (Cavia porcellus [3]): 99%
C=CCNC(=N)c1ccc(C(=O)Nc2ccc3c(c2)CC(CC(=O)OCC)CC3)cc1 (stereo not drawn),,,,concentration at 1 h [2]: 380 nM; Inhibition (Cavia porcellus [3]): 21%
NC(=NCc1ccco1)c1ccc(C(=O)Nc2ccc3c(c2)CC(CC(=O)O)CC3)cc1 (stereo not drawn),0.62 µM,0.2 nM,,
N=C(N)c1ccc(C(=O)Nc2ccc3c(c2)CC(CC(=O)O)CO3)cc1 (stereo not drawn),,0.073 nM,0.049 µM,
N=C(N)c1ccc(/C=C/c2ccc3c(c2)CC(CC(=O)O)CC3)cc1 (stereo not drawn),5 µM,,,
N=C(c1ccc(C(=O)Nc2ccc3c(c2)CC(CC(=O)O)CO3)cc1)N1CCOCC1 (stereo not drawn),0.23 µM,0.098 nM,0.066 µM,
CCC/N=C(\N)c1ccc(C(=O)Nc2ccc3c(c2)CC(CC(=O)OCC)CC3)cc1 (stereo not drawn),,,,concentration at 1 h [2]: < 180 nM; Inhibition (Cavia porcellus [3]): 3%
CCCNC(=N)c1ccc(C(=O)Nc2ccc3c(c2)CC(CC(=O)O)CC3)cc1 (stereo not drawn),0.17 µM,0.13 nM,0.068 µM,
C#CCNC(=N)c1ccc(C(=O)Nc2ccc3c(c2)CC(CC(=O)O)CO3)cc1 (stereo not drawn),0.35 µM,0.13 nM,0.078 µM,
CCOC(=O)CC1COc2ccc(NC(=O)c3ccc(C(=N)N4CCOCC4)cc3)cc2C1 (stereo not drawn),,,,solubility [1]: > 200000 µg/mL; concentration at 1 h [2]: 8400 nM; Inhibition (Cavia porcellus [3]): 99%
N=C(c1ccc(C(=O)Nc2ccc3c(c2)CC(CC(=O)O)CC3)cc1)N1CCOCC1 (stereo not drawn),0.19 µM,0.15 nM,0.08 µM,
C#CC/N=C(\N)c1ccc(C(=O)Nc2ccc3c(c2)CC(CC(=O)O)CC3)cc1 (stereo not drawn),0.3 µM,0.16 nM,0.1 µM,
N=C(N)c1ccc(COc2ccc3ccc(CC(=O)O)cc3c2)cc1,> 1000 µM,,,
C#CCNC(=N)c1ccc(C(=O)Nc2ccc3c(c2)CC(CC(=O)OCC)CC3)cc1 (stereo not drawn),,,,solubility [1]: 1500 µg/mL; concentration at 1 h [2]: 1000 nM; Inhibition (Cavia porcellus [3]): 99%
N=C(N)c1ccc(C(=O)Nc2ccc3c(c2)CN(CC(=O)O)CC3)cc1,6.6 µM,,0.29 µM,
N=C(N)c1ccc(COc2ccc3c(c2)CC(CC(=O)O)CC3)cc1 (stereo not drawn),,,1.5 µM,
C=CCNC(=N)c1ccc(C(=O)Nc2ccc3c(c2)CC(CC(=O)O)CC3)cc1 (stereo not drawn),0.49 µM,0.26 nM,,
N=C(N)c1ccc(C(=O)Nc2ccc3c(c2)CC(CC(=O)O)CC3)cc1 (stereo not drawn),0.37 µM,0.12 nM,0.057 µM,inhibition in vivo at 37 µmol/kg (Cavia porcellus [6]): 8%
CCOC(=O)CC1CCc2ccc(NC(=O)c3ccc(C(=N)N)cc3)cc2C1 (stereo not drawn),,,,solubility [1]: 260 µg/mL; inhibition in vivo at 37 µmol/kg (Cavia porcellus [6]): 41%
CCOC(=O)CC1CCc2ccc(NC(=O)c3ccc(C(=N)NCc4ccco4)cc3)cc2C1 (stereo not drawn),,,,solubility [1]: 1060 µg/mL; concentration at 1 h [2]: 850 nM; Inhibition (Cavia porcellus [3]): 91%
N=C(c1ccc(C(=O)Nc2ccc3c(c2)C[C@@H](CC(=O)O)CO3)cc1)N1CCOCC1,0.11 µM,0.12 nM,0.035 µM,
N=C(N)c1ccc(CCc2ccc3c(c2)CC(CC(=O)O)CC3)cc1 (stereo not drawn),,,0.37 µM,
N=C(c1ccc(C(=O)Nc2ccc3c(c2)C[C@H](CC(=O)O)CO3)cc1)N1CCOCC1,,2.6 nM,0.36 µM,
CN(C(=O)c1ccc(C(=N)N)cc1)c1ccc2c(c1)CC(CC(=O)O)CC2 (stereo not drawn),1.8 µM,,0.2 µM,
CCOC(=O)CC1COc2ccc(NC(=O)c3ccc(C(=N)N)cc3)cc2C1 (stereo not drawn),,,,solubility [1]: 410 µg/mL; inhibition in vivo at 37 µmol/kg (Cavia porcellus [6]): 40%
CCOC(=O)CC1CCc2ccc(NC(=O)c3ccc(C(=N)N4CCOCC4)cc3)cc2C1 (stereo not drawn),,,,solubility [1]: > 200000 µg/mL; concentration at 1 h [2]: 7300 nM; Inhibition (Cavia porcellus [3]): 98%
N=C(N)c1ccc(NC(=O)c2ccc3c(c2)CC(CC(=O)O)CC3)cc1 (stereo not drawn),0.23 µM,,0.046 µM,
